Measured values published in ChEMBL document CHEMBL3272265, “Interferon inducing activities of derivatives of 1,3-dimethyl-4-(3-dimethylaminopropylamino)-1H-pyrazolo(3,4-b)quinoline and related compounds” (J Med Chem, 1976).
The source made the active and inactive calls. No cut-off for these calls is given here.

Test system: Mus musculus
Assay: Toxicity in CD-1 mouse at 300 mg/kg, ip
Type: organism-based
Design: dose 300 mg/kg, route intraperitoneal
Details: in vivo

| Structure (SMILES) | Activity |
| --- | --- |
| Cc1nn(C)c2nc3ccccc3c(NCCCNC3CCCCC3)c12.Cl | Toxic |

Test system: Mus musculus
Assay: Induction of interferon level >= 32 units/mL in ip dosed CD-1 mouse serum after 18 to 20 hrs by vesicular stomatitis virus plaque reduction assay
Type: functional
Details: CD-1, Serum, read-out: MED
Outline: (§1)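 Female CD-1 mice (15 g; at least three per dose) received compound dissolved or suspended in sterile distilled water, orally or ip. They were bled 18–20 hr later and sera pooled. Interferon was titrated by plaque reduction in mouse L cells challenged with vesicular stomatitis virus, with an NIAID reference mouse interferon standard. MED was the lowest dose giving ≥32 units/ml. Top doses were 400 mg/kg po and 300 mg/kg ip.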

| Structure (SMILES) | minimal effective dose [mg/kg] |
| --- | --- |
| Cc1nn(C)c2nc3ccccc3c(NCCCN3CCNCC3)c12.Cl | 100 |
| COc1cc(OC)c2c(NCCCN(C)C)c3c(C)nn(C)c3nc2c1.Cl | 25 |
| Cc1ccc2c(NCCCN(C)C)c3c(C)nn(C)c3nc2c1C.Cl | 200 |
| Cc1ccc2nc3c(c(C)nn3C)c(NCCCN(C)C)c2c1.Cl | 50 |
| Cc1nn(C)c2nc3ccccc3c(NCCCN)c12.Cl | ≥ 300 |
| CCNc1ccc2nc3c(c(C)nn3C)c(NCCCN(C)C)c2c1.Cl | 25 |
| COc1cc2nc3c(c(C)nn3C)c(NCCCN(C)C)c2cc1OC.Cl | 50 |
| Cc1cc2nc3c(c(C)nn3C)c(NCCCN(C)C)c2cc1C.Cl | 25 |
| Cc1nn(C)c2nc3ccccc3c(CNCCCN(C)C)c12.Cl | ≥ 300 |
| COc1ccc2c(NCCCN(C)C)c3c(C)nn(C)c3nc2c1.Cl | 50 |
| Cc1nn(C)c2nc3cc4ccccc4cc3c(NCCCN(C)C)c12.Cl | 100 |
| Cc1nn(C)c2nc3c(ccc4ncccc43)c(NCCCN(C)C)c12.Cl | 100 |
| Cc1nn(C)c2nc3ccccc3c(NCCCCNc3c4ccccc4nc4c3c(C)nn4C)c12 | ≥ 300 |
| CCN(CC)CCCNc1c2ccccc2nc2c1c(C)nn2C.Cl | 300 |
| Cc1nn(C)c2nc3ccccc3c(NCCCN(C)CCCN(C)C)c12.Cl | > 300 |
| Cc1nn(C)c2nc3ccccc3c(NCCCCCN(C)C)c12.Cl | 150 |
| COc1cccc2nc3c(c(C)nn3C)c(NCCCN(C)C)c12.Cl | 100 |
| Cc1nn(C)c2nc3ccccc3c(NCCCN3CCN(C)CC3)c12.Cl | 300 |
| COc1cccc2c(NCCCN(C)C)c3c(C)nn(C)c3nc12.Cl | 50 |
| CNCCCNc1c2ccccc2nc2c1c(C)nn2C.Cl | 150 |
| Cc1nn(C)c2nc3cc(Cl)ccc3c(NCCCN(C)C)c12.Cl | ≥ 100 |
| CCN1CCCC(Nc2c3ccccc3nc3c2c(C)nn3C)C1.Cl (centres undefined) | ≥ 300 |
| Cc1nn(C)c2nc3ncccc3c(NCCCN(C)C)c12.Cl | ≥ 300 |
| Cc1nn(C)c2nc3ccccc3c(NN3CCN(C)CC3)c12.Cl | 300 |
| Cc1nn(C)c2nc3cc(CO)ccc3c(NCCCN(C)C)c12.Cl | 100 |
| Cc1nn(C)c2nc3ccccc3c(NCCCNC(C)C)c12.Cl | ≥ 300 |
| Cc1nn(C)c2nc3ccccc3c(NCCCNC(C)(C)C)c12.Cl | ≥ 300 |

Test system: Mus musculus
Assay: Induction of interferon level in CD-1 mouse serum at 300 mg/kg, ip after 18 to 20 hrs by vesicular stomatitis virus plaque reduction assay
Type: functional, organism-based
Design: dose 300 mg/kg
Details: not given
Outline: (§2)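 Dosing was oral or ip in 15-g female CD-1 mice, at least three per dose level, with compound in sterile distilled water as a solution or suspension. Pooled sera were collected 18–20 hr after dosing. Interferon units/ml were quantified by a plaque reduction assay on mouse L cells with vesicular stomatitis virus challenge, run against an NIAID reference mouse interferon standard.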

| Structure (SMILES) | Activity |
| --- | --- |
| Cc1nn(C)c2nc3ccccc3c(N3CCCCC3CCN(C)C)c12 (centres undefined) | inactive |
| COc1ccc(-n2nc(C)c3c(NCCCN(C)C)c4ccccc4nc32)cc1 | inactive |
| Cc1nn(C)c2nc3ccc(S(=O)(=O)NCCCN(C)C)cc3c(NCCCN(C)C)c12 | inactive |
| Cc1cc(NCCCNc2c3ccccc3nc3c2c(C)nn3C)n(C)n1 | inactive |
| CN(C)CCCNc1ccnc2ccccc12 | inactive |
| Cc1nn(C)c2nc3cc(C(=O)O)ccc3c(NCCCN(C)C)c12 | inactive |
| Cc1nn(C)c2nc3c(Cl)cccc3c(NCCCN(C)C)c12 | inactive |
| Cc1nn(C)c2nc3ccccc3c(S)c12 | inactive |
| Cc1cc(Nc2ccccc2CNCCCN(C)C)n(C)n1 | inactive |
| Cc1nn(C)c2nc3cc([N+](=O)[O-])ccc3c(NCCCN(C)C)c12 | inactive |
| Cc1nn(C)c2nc3ccccc3c(NC34CC5CC(CC(C5)C3)C4)c12 | inactive |
| Cc1nn(C)c2nc3ccc(S(=O)(=O)O)cc3c(NCCCN(C)C)c12 | inactive |
| Cc1nn(CC(=O)O)c2nc3ccccc3c(NCCCN(C)C)c12 | inactive |
| Cc1nn(C)c2nc3ccccc3c(NCCCN(CCO)CCO)c12 | inactive |
| Cc1n[nH]c2nc3ccccc3c(NCCCN(C)C)c12 | inactive |
| Cc1nn(C)c2nc3cc(O)ccc3c(NCCCN(C)C)c12 | inactive |
| COC(=O)CCCNc1c2ccccc2nc2c1c(C)nn2C | inactive |
| Cc1nn(C)c2nc3ncncc3c(NCCCN(C)C)c12 | inactive |
| Cc1cc(Nc2ccccc2C(=O)NCCCN(C)C)n(C)n1 | inactive |

| Structure (SMILES) | Activity |
| --- | --- |
| Cc1nn(C)c2nc3ccc(O)cc3c(NCCCN(C)C)c12 | inactive |
| COC(=O)c1ccc2c(NCCCN(C)C)c3c(C)nn(C)c3nc2c1 | inactive |
| CN(C)CCCNc1ccncc1 | inactive |
| Cc1nn(C)c2nc3ccccc3c(NCCCNC=O)c12 | inactive |
| Cc1nn(C)c2nc3ccccc3c(NCCCC(=O)O)c12 | inactive |
| CNCc1c2ccccc2nc2c1c(C)nn2C | inactive |
| Cc1nn(CC(=O)NCCCN(C)C)c2nc3ccccc3c(NCCCN(C)C)c12 | inactive |
| Cc1nn(-c2ccccc2)c2nc3ccccc3c(NCCCN(C)C)c12 | inactive |
| Cc1nn(C)c2nc3cccc(N)c3c(NCCCN(C)C)c12 | inactive |
| Cc1nn(-c2ccc(C(=O)O)cc2)c2nc3ccccc3c(NCCCN(C)C)c12 | inactive |
| Cc1nn(C)c2nc3ccccc3c(CCNCCCNCCCN(C)C)c12 | inactive |
| Cc1nn(C)c2nc3ccc(N)cc3c(NCCCN(C)C)c12 | inactive |
| Cc1nn(C)c2nc3ccc(S(N)(=O)=O)cc3c(NCCCN(C)C)c12 | inactive |
| Cc1nn(C)c2nc3ccccc3c(NCc3ccccc3N(C)C)c12 | inactive |
| Cc1cc(Nc2c3ccccc3nc3c2c(C)nn3C)n(C)n1 | inactive |
| Cc1nn(C)c2nc3cc(C(=O)NCCCN(C)C)ccc3c(NCCCN(C)C)c12 | inactive |
| Cc1nn(CCO)c2nc3ccccc3c(NCCCN(C)C)c12 | inactive |
| CC(=O)Nc1ccc2nc3c(c(C)nn3C)c(NCCCN(C)C)c2c1 | inactive |

Test system: Mus musculus
Assay: Induction of interferon level >= 32 units/mL in po dosed CD-1 mouse serum after 18 to 20 hrs by vesicular stomatitis virus plaque reduction assay
Type: functional
Details: CD-1, Serum, read-out: MED
Outline: as §1

| Structure (SMILES) | minimal effective dose [mg/kg] |
| --- | --- |
| COc1cc(OC)c2c(NCCCN(C)C)c3c(C)nn(C)c3nc2c1.Cl | 25 |
| Cc1ccc2c(NCCCN(C)C)c3c(C)nn(C)c3nc2c1C.Cl | 200 |
| Cc1ccc2nc3c(c(C)nn3C)c(NCCCN(C)C)c2c1.Cl | 50 |
| CCNc1ccc2nc3c(c(C)nn3C)c(NCCCN(C)C)c2c1.Cl | 50 |
| COc1cc2nc3c(c(C)nn3C)c(NCCCN(C)C)c2cc1OC.Cl | 50 |
| CN(C)CCCNc1c2ccccc2nc2c1ccn2C | 200 |
| Cc1cc2nc3c(c(C)nn3C)c(NCCCN(C)C)c2cc1C.Cl | 50 |
| Cc1nn(C)c2nc3cc(F)ccc3c(NCCCN(C)C)c12.Cl | ≥ 100 |
| COc1ccc2c(NCCCN(C)C)c3c(C)nn(C)c3nc2c1.Cl | 50 |
| Cc1nn(C)c2nc3ccccc3c(NCCCCCCN(C)C)c12.Cl | 200 |
| Cc1nn(C)c2nc3c(ccc4ncccc43)c(NCCCN(C)C)c12.Cl | 100 |
| CCN(CC)CCCNc1c2ccccc2nc2c1c(C)nn2C.Cl | 400 |
| Cc1nn(C)c2nc3ccccc3c(NCCCN3CCCC3)c12.Cl | 200 |
| CN(C)CCCNc1c2ccccc2nc2c1cnn2C.Cl | 200 |
| Cc1nn(C)c2nc3ccc(F)cc3c(NCCCN(C)C)c12.Cl | ≥ 400 |
| Cc1nn(C)c2nc3ccccc3c(NCCCCCN(C)C)c12.Cl | 200 |
| COc1cccc2nc3c(c(C)nn3C)c(NCCCN(C)C)c12.Cl | 100 |
| COc1cccc2c(NCCCN(C)C)c3c(C)nn(C)c3nc12.Cl | 100 |
| CNCCCNc1c2ccccc2nc2c1c(C)nn2C.Cl | 200 |
| Cc1nn(C)c2nc3cc(Cl)ccc3c(NCCCN(C)C)c12.Cl | ≥ 100 |
| CCN(CC)CC(O)CNc1c2ccccc2nc2c1c(C)nn2C.Cl (centres undefined) | 400 |
| Cc1nn(C)c2nc3ccccc3c(NCCCCN(C)C)c12.Cl | 200 |
| Cc1nn(C)c2nc3cc(CO)ccc3c(NCCCN(C)C)c12.Cl | 200 |
| Cc1nn(C)c2nc3ccccc3c(NCCN(C)C)c12.Cl | 400 |
| Cc1cc(C)c2nc3c(c(C)nn3C)c(NCCCN(C)C)c2c1.Cl | 400 |

Test system: Mus musculus
Assay: Induction of interferon level in CD-1 mouse serum at 400 mg/kg, po after 18 to 20 hrs by vesicular stomatitis virus plaque reduction assay
Type: functional, organism-based
Design: dose 400 mg/kg
Details: not given
Outline: as §2

| Structure (SMILES) | Activity |
| --- | --- |
| Cc1nn(C)c2nc3ccccc3c(NCCC[S+](C)[O-])c12 (centres undefined) | inactive |
| Cc1nn(C)c2c1Cc1ccccc1N2 | inactive |
| Cc1nn(C)c2nc3ccccc3c(NCCCCl)c12 | inactive |
| Cc1nn(C)c2nc3cc(N)ccc3c(NCCCN(C)C)c12 | inactive |
| CCN(CC)CCCC(C)Nc1c2ccccc2nc2c1c(C)nn2C (centres undefined) | inactive |
| Cc1nn(C)c2nc3cccc([N+](=O)[O-])c3c(NCCCN(C)C)c12 | inactive |
| Cc1nn(C)c2nccc(NCCCN(C)C)c12 | inactive |
| Cc1nn(C)c2nc3ccccc3c(NCCCO)c12 | inactive |
| Cc1nsc2nc3ccccc3c(NCCCN(C)C)c12 | inactive |
| Cc1nn(C)c2ncc(C(=O)O)c(NCCCN(C)C)c12 | inactive |
| CSCCCNc1c2ccccc2nc2c1c(C)nn2C | inactive |
| CNc1c2ccccc2nc2c1c(C)nn2C | inactive |
| Cc1nn(C)c2nc3ccccc3cc12 | inactive |
| CC(=O)Nc1ccc2c(NCCCN(C)C)c3c(C)nn(C)c3nc2c1 | inactive |
| Cc1nn(C)c2nc3c(cnn3C)c(NCCCN(C)C)c12 | inactive |
| Cc1nn(C)c2nc3ccccc3c(CCNCCCN(C)C)c12 | inactive |
| Cc1nn(C)c2nc3ccccc3c(SCc3ccccc3)c12 | inactive |
| Cc1nn(C)c2nc3cc(C(N)=O)ccc3c(NCCCN(C)C)c12 | inactive |
| Cc1nn(C)c2nc3cccc(NCCCN(C)C)c3cc12 | inactive |
| Cc1nn(C)c2nc3c(cc12)CCCC3 | inactive |
| Cc1cccc2c(NCCCN(C)C)c3ccccc3nc12 | inactive |
| Cc1nn(C)c2nc3c(c(C)nn3C)c(NCCCN(C)C)c12 | inactive |
| Cc1nn(C)c2nc3ccccc3c(N)c12 | inactive |
| Cc1nn(C)c2nc3ccccc3c(Cl)c12 | inactive |
